Test [1] has as its target T1, Vasopressin V2 receptor (Homo sapiens, UniProt P30518). The test can be described thus: Displacement of [3H]vasopressin from human vasopressin V2 receptor expressed in CHO cells by microplate scintillation counting. In kind it is cell-based. The essentials:
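Membranes came from human V2-expressing CHO cells: hypotonic lysis, then centrifugation at 1000g and 35,000g at 4 °C. They were incubated with [3H]vasopressin at 0.91 nmol/L final in 50 mmol/L Tris-HCl pH 7.4, filtered on GF/B and washed with ice-cold Tris buffer. Retained radioactivity was scintillation counted. Assays were run in triplicate.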
On the technique in general: Displacement assays read how much labelled ligand stays bound in the presence of the test substance.

The next test deals with Vasopressin V1a receptor (Homo sapiens, UniProt P37288). As to the kind of experiment: Displacement of [3H]vasopressin from human vasopressin V1A receptor expressed in CHO cells by microplate scintillation counting. It is filed as cell-based.
The target in test [2] is Vasopressin V1a/V2 (Homo sapiens) (UniProt P30518+P37288). As to the kind of experiment: Selectivity ratio of Ki for human vasopressin V1A receptor to Ki for human vasopressin V2 receptors.
Test [3] addresses T1, Vasopressin V2 receptor. The test can be described thus: Agonist activity at human vasopressin V2 receptor expressed in CHO cells assessed as cAMP accumulation by HTRF assay. In kind it is functional, cell-based. A digest of the protocol: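 CHO cells with human V2 receptor were grown to subconfluence and serum-starved for 24 h. They were then exposed to test compound for 10 min at 37 °C in α-MEM with 1 mmol/L IBMX and 0.1% BSA, and lysed in PBS with 0.2% Triton X-100. cAMP was read by HTRF. EC50 is the concentration giving 50% of the maximal AVP response. Triplicate.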
Background: Cyclic AMP is a second messenger, typically raised through Gs and lowered through Gi signalling.

Test [4] addresses T1, Vasopressin V2 receptor. As to the kind of experiment: Intrinsic activity at human vasopressin V2 receptor expressed in CHO cells assessed as cAMP accumulation by HTRF assay relative to AVP. It is filed as functional, cell-based. The essentials:
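Intrinsic activity was measured in the cAMP HTRF assay in human V2-CHO cells: 24 h serum-free, then 10 min at 37 °C with 1 mmol/L IBMX. It is the compound's maximal response as a percentage of the maximal AVP response (100%). Assays were run in triplicate.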

Another test deals with Rattus norvegicus. The test can be described thus: Antidiuretic activity in water-loaded po dosed Wistar rat assessed as decrease in urinary excretion administered 15 mins prior to water loading measured up to 4 hrs. The settings on record: Urine. In kind it is functional. A digest of the protocol: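 Male Wistar rats (200–300 g) were pre-screened for at least 70% excretion of an oral water load. They were deprived of feed and water and dosed orally without anesthesia. Distilled water (30 mL/kg po) was given 15 min later, and urine was collected in metabolic cages for 4 h (n = 3–6). Excretion was expressed as % of the loaded volume. ED50, the dose lowering excretion to 50%, came from linear regression.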

Sequence of Vasopressin V1a/V2 (Homo sapiens) (P30518 whole entry, looked up): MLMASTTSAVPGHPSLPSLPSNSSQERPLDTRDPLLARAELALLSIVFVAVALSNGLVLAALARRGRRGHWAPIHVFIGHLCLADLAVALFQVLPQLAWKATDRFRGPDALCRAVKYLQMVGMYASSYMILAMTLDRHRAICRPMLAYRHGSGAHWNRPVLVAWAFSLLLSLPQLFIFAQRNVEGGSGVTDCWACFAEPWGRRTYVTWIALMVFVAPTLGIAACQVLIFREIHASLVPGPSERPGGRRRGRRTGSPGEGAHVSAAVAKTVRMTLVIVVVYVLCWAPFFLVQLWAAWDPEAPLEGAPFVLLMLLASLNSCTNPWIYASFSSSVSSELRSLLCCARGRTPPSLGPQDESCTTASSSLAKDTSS
Sequence of Vasopressin V1a/V2 (Homo sapiens) (P37288 whole entry, looked up): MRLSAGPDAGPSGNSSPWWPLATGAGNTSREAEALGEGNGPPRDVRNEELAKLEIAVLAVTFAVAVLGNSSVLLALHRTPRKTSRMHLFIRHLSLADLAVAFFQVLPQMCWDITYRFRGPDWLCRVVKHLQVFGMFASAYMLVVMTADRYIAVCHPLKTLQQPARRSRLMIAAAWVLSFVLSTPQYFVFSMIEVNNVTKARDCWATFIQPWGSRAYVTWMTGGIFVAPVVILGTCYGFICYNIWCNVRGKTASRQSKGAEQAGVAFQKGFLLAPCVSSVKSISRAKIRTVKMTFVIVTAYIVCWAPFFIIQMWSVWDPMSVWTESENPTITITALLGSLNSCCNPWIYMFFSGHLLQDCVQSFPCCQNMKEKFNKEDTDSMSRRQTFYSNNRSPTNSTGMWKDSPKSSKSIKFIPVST
T1 sequence (P30518 whole entry): as the sequence (P30518 whole entry, looked up) above
Sequence of Vasopressin V1a receptor (P37288 whole entry): as the sequence (P37288 whole entry, looked up) above

`Cc1ccn(-c2ccc(C(=O)N3CCC(F)(F)/C(=C\C(=O)NCCO)c4ccccc43)c(C(F)(F)F)c2)n1`: the inhibition constant (Ki) (in general, the dissociation constant of the complex between target and ligand, obtained from inhibition or displacement) came out at 78 nM on Vasopressin V2 receptor [1] and 170 nM at Vasopressin V1a receptor. For the same compound, the Ratio Ki in test [2] came out at 2.2. Further, the EC50 (commonly the concentration giving half of the maximal effect) at Vasopressin V2 receptor [3] was found to be 2.4 nM. The Intrinsic activity on Vasopressin V2 receptor [4] came to 115%. Further, the ED50 (usually the dose at which the effect has come halfway, by size or by number of responders) in the test with Rattus norvegicus was determined as 0.2 mg/kg.
Regarding `Cc1ccn(-c2ccc(C(=O)N3CCC(F)(F)/C(=C\C(=O)NCCO)c4ccccc43)c(Cl)c2)n1`, in test [2], the Ratio Ki came out at 2.9. Moreover, the Intrinsic activity on Vasopressin V2 receptor [4] turned out to be 93.9%. For the same compound, in the test on Rattus norvegicus, the 50% effective dose (ED50) worked out at 0.14 mg/kg.
As to `C[C@H]1CCN(c2ccc(C(=O)N3CCC(F)(F)/C(=C\C(=O)NCCO)c4ccccc43)c(Cl)c2)C1`, the inhibition constant (Ki) is 14 nM at Vasopressin V2 receptor [1] and 17 nM at Vasopressin V1a receptor. Besides, in test [2], the Ratio Ki worked out at 1.2. Further, the EC50 on Vasopressin V2 receptor [3] was 0.98 nM. The Intrinsic activity on Vasopressin V2 receptor [4] amounted to 109%.
On to `C[C@H]1CCN(c2ccc(C(=O)N3CCC(F)(F)/C(=C\C(=O)NCCO)c4ccccc43)c(C(F)(F)F)c2)C1`, for which the results for the Ki at Vasopressin V2 receptor [1] and on Vasopressin V1a receptor were 14 nM and 43 nM, respectively. Also, the Ratio Ki in test [2] was determined as 3.1. The EC50 on Vasopressin V2 receptor [3] was determined as 1 nM. Further, the Intrinsic activity at Vasopressin V2 receptor [4] amounted to 111%. Moreover, the ED50 with Rattus norvegicus amounted to 0.012 mg/kg.
For `C[C@@H]1CCN(c2ccc(C(=O)N3CCC(F)(F)/C(=C\C(=O)NCCO)c4ccccc43)c(C(F)(F)F)c2)C1`, the inhibition constant Ki worked out at 16 nM at Vasopressin V2 receptor [1] and 39 nM on Vasopressin V1a receptor. Besides, in test [2], the Ratio Ki was 2.4. Moreover, the half-maximal effective concentration (EC50) at Vasopressin V2 receptor [3] worked out at 1 nM. Moreover, the Intrinsic activity at Vasopressin V2 receptor [4] stood at 114%. In addition, the median effective dose (ED50) with Rattus norvegicus was 0.04 mg/kg.
For `C[C@@H]1CCN(c2ccc(C(=O)N3CCC(F)(F)/C(=C\C(=O)NCCO)c4ccccc43)c(Cl)c2)C1`, the Ki on Vasopressin V2 receptor [1] and on Vasopressin V1a receptor was 13 nM throughout. Also, the Ratio Ki in test [2] came out at 1. At Vasopressin V2 receptor [3], the EC50 came to 0.99 nM. Further, the Intrinsic activity on Vasopressin V2 receptor [4] amounted to 118%.

The values above are taken from ChEMBL document CHEMBL1153110, “Optimization of (4,4-difluoro-1,2,3,4-tetrahydro-5H-1-benzazepine-5-ylidene)acetamide derivatives as arginine vasopressin V2 receptor agonists and discussion of their binding modes” (Bioorg Med Chem, 2009).
